The values that follow come from ChEMBL document CHEMBL1121998, “Synthesis and hypoglycemic activity of phenylalkyloxiranecarboxylic acid derivatives” (J Med Chem, 1982).

The source made the active and inactive calls. The rule behind the calls is not given here. Some results are limits rather than exact numbers.

As usually defined, the ED50 is the midpoint of the dose-response relation. A word on the LD50: it is the dose expected to kill half of the subjects tested.

The subject of series [1] is Rattus norvegicus. As to the kind of experiment: Ability to decrease blood glucose levels in fasted rats at the dose of 0.6 mmol/kg was determined; No effect. Format: functional, organism-based. An outline of the steps:
(§1)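 Male Sprague–Dawley SIV-50 or Mus Rattus rats (160–200 g), 6–12 per group, fasted overnight. Oral tube dosing as neutral aqueous solution or 1:1 Cremophor EL/water emulsion, 10 mL/kg. Retro-orbital blood taken before and at 2, 4 and 6 h; glucose measured enzymatically (HK/G6PDH). Change expressed relative to controls; two-sided Student's t test.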

The nature of series [2]: Tested for its effect on hepatic epoxide hydrolase; No significant inhibition up to 1e-3 mol/L.
The species entered for series [3] is Rattus norvegicus. As to the kind of experiment: Effective dose at which 50% of the rats show at least a 25% decrease of blood glucose levels compared to controls. Format: functional. An outline of the steps: (§2)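 Overnight-fasted male rats (Sprague–Dawley SIV-50 or Mus Rattus, 160–200 g), 6–12 per group, dosed orally at 10 mL/kg as neutral aqueous solution or 1:1 Cremophor EL/water emulsion. Retro-orbital blood glucose by HK/G6PDH before and 2, 4, 6 h post-dose. ED50 (25%) = dose at which 50% of rats show ≥25% fall versus controls. Derived by linear or log-linear regression over at least four doses.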

Series [4] deals with Rattus norvegicus. Kind of series: Ability to decrease blood glucose levels in fasted rats at the dose of 0.6 mmol/kg was determined. Format: functional. An outline of the steps:
as §1

A short description of series [5]: Compound was tested for its lethality in mice when administered perorally. The following applies: mouse, in vivo, po. Format: ADME, organism-based. In short, it runs like this:
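Groups of five female NMR mice (22-26 g), water ad libitum, food reduced to 50 g/kg body weight 18 h before dosing; single oral administration.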

The species named for series [6] is Rattus norvegicus. Kind of series: Effective dose at which 50% of the rats show at least a 25% decrease of blood glucose levels compared to controls; Not feasible. The class given is functional, organism-based. In short, it runs like this: as §2
The species named for series [7] is Rattus norvegicus. Kind of series: Effective dose at which 50% of the rats show at least a 25% decrease of blood glucose levels compared to controls; Reverse effect at higher dose.

Consider `CCOC(=O)C1(CCCCCCCCc2ccccc2)CO1` (stereo not given), for which, in the series on Rattus norvegicus [1], the Decrease result was “inactive”.
For the compound `CCOC(=O)C1(CCCc2ccccc2)CO1` (stereo not given), the Effect entry in series [2] was “No significant inhibition up to 1e-3 mol/L”. The compound further displayed an ED50 in the series filed under Rattus norvegicus [3] of 1170 µmol/kg. In addition, the Decrease in the series with Rattus norvegicus [4] is given as less than 19%.
As for `CCNC(=O)C1(CCCc2ccccc2)CO1` (stereo not given), in the series with Rattus norvegicus [1], the Decrease entry was “inactive”.
With `O=C([O-])C1(CCCCCc2ccc(Cl)cc2)CO1.[Na+]` (stereo not given), in series [2], the Effect entry was “No significant inhibition up to 1e-3 mol/L”. The compound also gave an LD50 in series [5] of 1640 µmol/kg. This compound also registered an ED50 in the series filed under Rattus norvegicus [3] of 30 µmol/kg. In addition, the Decrease with Rattus norvegicus [4] came out at 80%.
Regarding `CCOC(=O)C1(CCCc2cc(Cl)ccc2OC)CO1` (stereo not given), the Decrease result in the series on Rattus norvegicus [1] is “inactive”.
Still for that read-out and setting: the result for `CCOC(=O)C1(CCCc2ccc(Cl)cc2)OC12CCCCC2` (stereo not given) reads “inactive”.
As for `CCOC(=O)C1(CCCc2cccc(Cl)c2)CO1` (stereo not given), the ED50 in the series filed under Rattus norvegicus [3] was 680 µmol/kg. The Decrease in the series on Rattus norvegicus [4] was less than 26%.
Regarding `CCOC(=O)C1(Cc2ccccc2)CO1` (stereo not given), the Effect result in series [2] was “No significant inhibition up to 1e-3 mol/L”. In the series on Rattus norvegicus [1], the Decrease entry is “inactive”.
On to `CCN(CC)C(=O)C1(CCCc2ccccc2)CO1` (stereo not given), for which the Decrease entry in the series on Rattus norvegicus [1] is “inactive”.
Consider `CCOC(=O)C1(CCCc2ccc(Cl)c(Cl)c2)CO1` (stereo not given), for which the Effect result in series [2] was “No significant inhibition up to 1e-3 mol/L”. In addition, the LD50 in series [5] turned out to be 2870 µmol/kg. In the series filed under Rattus norvegicus [3], this compound had an ED50 of 330 µmol/kg. Further, the Decrease with Rattus norvegicus [4] is reported as less than 29%.
Regarding `CCOC(=O)C1OC1CCc1ccccc1` (stereo not given), the Decrease result in the series with Rattus norvegicus [1] was “inactive”.
For the compound `CCOC(=O)C1(CCCCCCCc2ccccc2)CO1` (stereo not given), the ED50 entry in the series filed under Rattus norvegicus [6] was “inactive”. In the series on Rattus norvegicus [4], this compound showed a Decrease of 18%.
As to `CCOC(=O)C1(CCCc2ccc(F)cc2)CO1` (stereo not given), in series [5], the LD50 stood at 3960 µmol/kg. The compound further had a Decrease in the series with Rattus norvegicus [4] of less than 37%.
`CCOC(=O)C1(CCCc2ccccc2Cl)CO1` (stereo not given) yielded a Decrease in the series with Rattus norvegicus [4] of less than 11%.
Take `NC(=O)C1(CCCc2ccccc2)CO1` (stereo not given): the Decrease entry in the series with Rattus norvegicus [1] was “inactive”.
In the case of `CCOC(=O)C1(CCCCc2ccccc2)CO1` (stereo not given), the Effect result in series [2] is “No significant inhibition up to 1e-3 mol/L”. In addition, the ED50 in the series filed under Rattus norvegicus [3] came out at 600 µmol/kg. Besides, the Decrease with Rattus norvegicus [4] was less than 44%.
`COC(=O)C1OC1CCCc1ccccc1` (stereo not given): the Decrease entry in the series on Rattus norvegicus [1] was “inactive”.
As to `CCOC(=O)C1(CCCCCCc2ccccc2)CO1` (stereo not given), in the series listed under Rattus norvegicus [6], the ED50 entry was “inactive”. In the series on Rattus norvegicus [4], this compound yielded a Decrease of 24%.
`O=C([O-])C1(CCCc2ccc(Cl)cc2)CO1.[Na+]` (stereo not given): the ED50 in the series filed under Rattus norvegicus [3] was found to be 180 µmol/kg. Further, the Decrease in the series on Rattus norvegicus [4] is listed as less than 68%.
In series [5], `CCOC(=O)C1(CCCCCCCc2ccc(Cl)cc2)CO1` (stereo not given) gave an LD50 of 950 µmol/kg. In the series filed under Rattus norvegicus [3], it took a dose of 270 µmol/kg to reach the 50% effect level (ED50). Further, in the series on Rattus norvegicus [4], the Decrease was less than 49%.
As to `O=C([O-])C1(CCCc2cccc(C(F)(F)F)c2)CO1.[Na+]` (stereo not given), the Effect entry in series [2] is “No significant inhibition up to 1e-3 mol/L”. In the series filed under Rattus norvegicus [3], this compound yielded an ED50 of 80 µmol/kg. In the series on Rattus norvegicus [4], this compound showed a Decrease of less than 77%.
In the case of `CCOC(=O)C1(CCCc2ccc(Cl)cc2)CO1` (stereo not given), the Effect result in series [2] is “No significant inhibition up to 1e-3 mol/L”. Also, in series [5], the LD50 stood at 2720 µmol/kg. In the series filed under Rattus norvegicus [3], this compound came in with an ED50 of 200 µmol/kg. For the same compound, in the series with Rattus norvegicus [4], the Decrease is given as less than 30%.
With `CCOC(=O)C1(CCCCCc2ccccc2)CO1` (stereo not given), the Effect entry in series [2] was “No significant inhibition up to 1e-3 mol/L”. Further, the LD50 in series [5] was determined as 880 µmol/kg. This compound showed a Decrease with Rattus norvegicus [4] of less than 18%. The 50% effect level in the series filed under Rattus norvegicus [7] (ED50) was put at a dose of 80 µmol/kg.
Take `CCOC(=O)C1(CCCCCc2ccc(Cl)cc2)CO1` (stereo not given): in series [2], the Effect entry is “No significant inhibition up to 1e-3 mol/L”. The LD50 in series [5] turned out to be 930 µmol/kg. In addition, the ED50 in the series filed under Rattus norvegicus [3] is 20 µmol/kg. The compound also came in with a Decrease in the series on Rattus norvegicus [4] of 80%.
The compound `CCOC(=O)C1(CCCc2ccc(Cl)cc2)OC1(C)C` (stereo not given) returned a Decrease in the series on Rattus norvegicus [4] of 10%.
As to `CCOC(=O)C1(CCCc2ccccc2)OC1(C)C` (stereo not given), in the series on Rattus norvegicus [1], the Decrease entry is “inactive”.
Still for that read-out and setting: the result for `CCOC(=O)C1(CCCc2ccc(C(C)(C)C)cc2)CO1` (stereo not given) reads “inactive”.
For `O=C([O-])C1(CCCCCc2ccccc2)CO1.[Na+]` (stereo not given), the Effect entry in series [2] was “No significant inhibition up to 1e-3 mol/L”. Moreover, the LD50 in series [5] turned out to be 1060 µmol/kg. Also, the ED50 result in the series filed under Rattus norvegicus [6] is “inactive”. This compound returned a Decrease in the series with Rattus norvegicus [4] of less than 29%.
In the case of `CCOC(=O)C1(CCCc2cccc(C(F)(F)F)c2)CO1` (stereo not given), the Effect result in series [2] is “No significant inhibition up to 1e-3 mol/L”. The LD50 in series [5] is 860 µmol/kg. The same compound registered an ED50 in the series listed under Rattus norvegicus [3] of 170 µmol/kg. This compound registered a Decrease in the series on Rattus norvegicus [4] of less than 47%.
Turning to `CCOC(=O)C1(CCCc2ccc(C)cc2)CO1` (stereo not given), in series [2], the Effect result was “No significant inhibition up to 1e-3 mol/L”. The compound further yielded a Decrease in the series on Rattus norvegicus [4] of less than 27%.
As to `CCOC(=O)C1(CCc2ccccc2)CO1` (stereo not given), in series [2], the Effect entry is “No significant inhibition up to 1e-3 mol/L”. Also, in the series on Rattus norvegicus [1], the Decrease entry is “inactive”.
For the compound `CCOC(=O)C1(CCCc2ccc(OC)cc2)CO1` (stereo not given), the Decrease result in the series with Rattus norvegicus [1] is “inactive”.
As for `CCOC(=O)C1(CCCc2ccccc2)OC12CCCCC2` (stereo not given), the Decrease entry in the series with Rattus norvegicus [1] was “inactive”.
